Assay [1] has as its system Mus musculus. Description: Analgesic activity was measured by phenylquinone writhing test in male Swiss albino mice at a dose of 0.004 mg/Kg, sc. The format is functional. The method, boiled down: (§1)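 Groups of five male Swiss albino mice (18-22 g). Test agent was suspended in physiological saline with Tween 80 by ultrasonic mixing and given sc. After 30 min, 0.03% phenyl-p-benzoquinone was given ip at 0.1 mL/10 g body weight. Total writhes were counted and compared with a vehicle-treated control group: % change = 100 − (treated writhes/control writhes × 100).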

The subject of assay [2] is Rattus norvegicus. Nature of the assay: Percentage change in blood glucose concentration in male Wistar rats after 4 hr post treatment at a dose of 100 mg/Kg po. It is filed as functional. The method, boiled down:
(§2)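 Groups of four male Wistar rats (230-260 g), fasted overnight. Test agent was suspended in 1% tragacanth in distilled water and given orally. Tail capillary blood was drawn at 0, 2 and 4 h. Serum glucose was determined spectrophotometrically from enzymatically produced NADH₂ (Barthelma-Czok procedure). Results are the mean of four animals; a positive value means hyperglycemic, a negative value hypoglycemic.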

Assay [3] concerns Rattus norvegicus. Nature of the assay: Percentage change in blood glucose concentration in male Wistar rats after 2 hr post treatment at a dose of 100 mg/Kg po. It is filed as functional. The procedure, abridged:
as §2

The subject of assay [4] is Rattus norvegicus. Description: Percentage change in blood glucose concentration in male Wistar rats after 2 hr post treatment at a dose of 100 mg/Kg po; Hypoglycemic. It is filed as functional. The method, boiled down: as §2
Assay [5] relates to Rattus norvegicus. Description: Percentage change in blood glucose concentration in male Wistar rats after 4 hr post treatment at a dose of 100 mg/Kg po; Hypoglycemic. It is filed as functional. The method, boiled down:
as §2

Assay [6] concerns Rattus norvegicus. Nature of the assay: Percentage change in blood glucose concentration in male Wistar rats after 2 hr post treatment at a dose of 30 mg/Kg po; Hyperglycemic. The format is functional. The procedure, abridged:
as §2

Assay [7] concerns Rattus norvegicus. Nature of the assay: Percentage change in blood glucose concentration in male Wistar rats after 4 hr post treatment at a dose of 100 mg/Kg po; Hyperglycemic. It is filed as functional. The procedure, abridged: as §2
Assay [8] has as its system Rattus norvegicus. Nature of the assay: Percentage change in blood glucose concentration in male Wistar rats after 2 hr post treatment at a dose of 100 mg/Kg po; Hyperglycemic. It is filed as functional. The method, boiled down:
as §2

Assay [9] concerns Mus musculus. Nature of the assay: Analgesic activity was measured by phenylquinone writhing test in male Swiss albino mice at a dose of 0.004 mg/Kg, sc. It is filed as functional. The procedure, abridged:
as §1
A general note: An intraperitoneal irritant provokes the stretching counted in writhing tests.

The subject of assay [10] is Mus musculus. Description: Analgesic activity was measured by phenylquinone writhing test in male Swiss albino mice at a dose of 3.1 mg/Kg, sc. The following applies: read-out: Inhibition.
For assay [11], the system named is Mus musculus. Nature of the assay: Analgesic activity was measured by phenylquinone writhing test in male Swiss albino mice at a dose of 0.038 mg/Kg, sc. The following applies: read-out: Inhibition.
In assay [12] the test system is Rattus norvegicus. Description: Percentage change in blood glucose concentration in male Wistar rats after 4 hr post treatment at a dose of 30 mg/Kg po; Hyperglycemic. It is filed as functional. The method, boiled down:
as §2

Assay [13] deals with Mus musculus. Description: Analgesic activity was measured by phenylquinone writhing test in male Swiss albino mice at a dose of 50 mg/Kg, sc. It is filed as functional. The method, boiled down:
as §1

Assay [14] relates to Rattus norvegicus. Nature of the assay: Antiinflammatory activity was measured by carrageenan-induced paw edema test in female Sprague-Dawley rats at dose of 12 mg/Kg sc after 5 hr. On the technique in general: The carrageenan paw model is a standard test of acute inflammation.
Assay [15] concerns Rattus norvegicus. Nature of the assay: Antiinflammatory activity was measured by carrageenan-induced paw edema test in female Sprague-Dawley rats at dose of 12 mg/Kg sc after 3h.

Structures are written as SMILES.

With `O=C(NN1CC=CCC1)c1ccccc1`, the inhibition in vivo at 0.004 mg/kg in assay [1] stood at 73.6%. For the same compound, the Change in assay [2] is 50%; in [3], 78%.
As to `O=C(NN1CC=CCC1)c1cc(Cl)cc(Cl)c1`, the inhibition in vivo at 0.004 mg/kg in assay [1] came out at 69.6%. Further, the Change stood at 18.5% in [2] and 3.8% in [3].
For `O=C(NN1CC=CCC1)c1ccc(C(F)(F)F)cc1`, in that order: 46.4%, 37.3% and 43.3%.
`O=C(NN1CC=CCC1)c1ccccc1Cl` returned an inhibition in vivo at 0.004 mg/kg in assay [1] of 52%. The Change came to 21.4% in assay [2] and 16.9% in [3].
In the case of `Cc1ccccc1C(=O)NN1CC=CCC1`, the inhibition in vivo at 0.004 mg/kg in assay [1] was found to be 72%. The Change is -2.8% in assay [4] and -6.3% in assay [5].
`O=C(NN1CC=CCC1)c1ccccc1F` displayed an inhibition in vivo at 0.004 mg/kg in assay [1] of 64.8%. Also, the Change in assay [6] worked out at 50%; in assay [2], 127%; in [3], 213%.
For `O=C(NN1CC=CCC1)c1ccc(Cl)cc1`, in [1], the inhibition in vivo at 0.004 mg/kg came out at 61.6%. Besides, the values for the Change in assay [2] and in assay [3] were 26% and 109%, respectively.
Turning to `O=C(NN1CC=CCC1)c1ccc(Cl)cc1Cl`, the inhibition in vivo at 0.004 mg/kg in assay [1] amounted to 57.2%. Besides, the Change in [4] is -6.5%; in assay [2] it was 1.3%.
For `COc1cccc(C(=O)NN2CC=CCC2)c1`, in assay [1], the inhibition in vivo at 0.004 mg/kg worked out at 68.8%. Further, the figures for the Change in [2] and in assay [3] were 72.8% and 113.3%, respectively.
`Cc1ccc(C(=O)NN2CC=CCC2)cc1C` gave an inhibition in vivo at 0.004 mg/kg in assay [1] of 60.8%. In addition, the Change in [2] is given as 62.8%; in [3], 92.3%.
On to `O=C(NN1CC=CCC1)c1ccc(F)cc1`, for which the inhibition in vivo at 0.004 mg/kg in [1] amounted to 55.2%. Moreover, the results for the Change in assay [2] and in assay [3] were 154% and 124%, respectively.
As for `COc1ccccc1C(=O)NN1CC=CCC1`, the inhibition in vivo at 0.004 mg/kg in assay [1] is 69.6%. Moreover, the results for the Change in assay [2] and in [3] were 6.3% and 5.8%, respectively.
As for `O=C(NN1CC=CCC1)c1ccc([N+](=O)[O-])cc1`, the Change in assay [7] came out at 140.6%; in assay [8], 92.6%. In [9], the inhibition in vivo at 0.004 mg/kg was 51%.
The compound `COc1ccc(C(=O)NN2CC=CCC2)cc1` displayed an inhibition in vivo at 0.004 mg/kg in [1] of 57.6%. In addition, the Change in assay [2] is 26%; in assay [3], 69%.
Compound `Cc1ccc(C(=O)NN2CC=CCC2)cc1` had an inhibition in vivo at 0.004 mg/kg in assay [1] of 48%. Further, the Change is reported as 41% in [2] and 73% in assay [3].
Consider `CN1CC[C@]23c4c5ccc(O)c4O[C@H]2[C@@H](O)C=C[C@H]3[C@H]1C5`, for which the inhibition in vivo at 3.1 mg/kg in assay [10] was 50%. The inhibition in vivo at 0.038 mg/kg in [11] was 50%.
`O=C(NN1CC=CCC1)c1ccc(Cl)c(Cl)c1` returned an inhibition in vivo at 0.004 mg/kg in [1] of 48.8%. In addition, the Change is given as 59% in assay [2] and 50% in [3].
For the compound `CC(C)(C)c1ccc(C(=O)NN2CC=CCC2)cc1`, the inhibition in vivo at 0.004 mg/kg in [1] was 48.8%. Moreover, the results for the Change in assay [2] and in assay [3] were 4.7% and 1.8%, respectively.
Regarding `O=C(NN1CC=CCC1)c1ccccc1C(F)(F)F`, in assay [1], the inhibition in vivo at 0.004 mg/kg is 64%. Also, the Change in assay [2] is 19.6%; in assay [3], 1.2%.
In [1], `O=C(NN1CC=CCC1)c1cccc(C(F)(F)F)c1` yielded an inhibition in vivo at 0.004 mg/kg of 54.4%. Further, the values for the Change in assay [2] and in [3] were 102% and 114.8%, respectively.
`Cc1cccc(C(=O)NN2CC=CCC2)c1` yielded an inhibition in vivo at 0.004 mg/kg in assay [1] of 56%. The Change in assay [6] stood at 50%; in assay [2], 108.5%; in assay [3], 117.2%; in assay [12], 50%.
As for `O=C(NN1CC=CCC1)c1cccc(F)c1`, the inhibition in vivo at 0.004 mg/kg in assay [1] was 65.6%. Moreover, the Change is listed as 137.8% in [2] and 167.3% in [3].
Turning to `CC(=O)Oc1ccccc1C(=O)O` [ASPIRIN], the inhibition in vivo at 50 mg/kg in assay [13] came to 50%.
For `CCCNC(=O)NS(=O)(=O)c1ccc(Cl)cc1` [CHLORPROPAMIDE], the Change was -42% in assay [4] and -38% in assay [5].
Consider `COc1ccc2c(c1)c(CC(=O)O)c(C)n2C(=O)c1ccc(Cl)cc1` [INDOMETHACIN], for which the inhibition in vivo at 12 mg/kg amounted to 83% in [14] and 17% in assay [15].
`CCC(=O)O[C@](Cc1ccccc1)(c1ccccc1)[C@H](C)CN(C)C` [PROPOXYPHENE] showed an inhibition in vivo at 0.004 mg/kg in assay [1] of 50%.

The record behind these values is ChEMBL document CHEMBL1122209, “Synthesis of N-[[(substituted-phenyl)carbonyl]amino]-1,2,3,6-tetrahydropyridines with analgesic and hyperglycemic activity” (J Med Chem, 1982).
